In series [1] the test system is Plasmodium falciparum. As to the kind of experiment: Antiplasmodial activity against chloroquine-resistant ring stage Plasmodium falciparum W2 infected in human RBC after 48 hrs by flow cytometric analysis. The format is functional, organism-based. The note with it: W2, 48 h. Put shortly: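 Ring-stage W2 parasites at 1% in human erythrocytes, synchronized with 5% sorbitol. Incubated with compound 48 h at 37 °C in RPMI-1640 with 25 mM HEPES pH 7.4, 10% heat-inactivated human serum (or 0.5% Albumax/2% human serum) and hypoxanthine, under 3% O₂/5% CO₂/[…]. Cells fixed in 2% formaldehyde, stained in PBS with NH₄Cl, 0.1% Triton X-100 and 1 nM YOYO-1, then counted by flow cytometry.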

In series [2] the test system is Plasmodium falciparum. As to the kind of experiment: Inhibition of Plasmodium falciparum falcipain-2 up to 50 uM.
Series [3] in a line: Inhibition of hemozoin-like crystal formation up to 1 mM after 5 days. It is filed as functional. Put shortly: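 Hemozoin-like crystal stock suspension sonicated 3 min and diluted in fresh broth medium. Compounds in wells at 0–1000 final concentration after 0.22 filtration. Incubated at 37 °C, 5% CO₂, 5 days, then scored for presence or absence of crystal growth. Triplicate.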

In series [4] the test system is HEK-293T. As to the kind of experiment: Cytotoxicity against HEK293T cells after 48 hrs by MTT assay. The following applies: Homo sapiens. The format is cell-based.
The nature of series [5]: Lipid accumulation ratio of the compound. The format is physicochemical. In short, it runs like this: (§1)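 Calculated rather than measured. VAR: predicted trapping in acidic digestive vacuole from pH-dependent water/lipid distribution (log D). LAR: expected fraction concentrating in the vacuole's lipid component.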
Series [6] is described as follows: Water-lipid distribution coefficient, log D of the compound at pH 5.2. It is filed as physicochemical.
The nature of series [7]: Selectivity index, ratio of EC50 for HEK293T cells to IC50 for chloroquine-resistant ring stage Plasmodium falciparum W2. The format is functional, HEK-293T.
A short description of series [8]: Water-lipid distribution coefficient, log D of the compound at pH 7.4. The format is physicochemical.
A short description of series [9]: Vacuolar accumulation ratio of the compound. The format is ADME. In short, it runs like this: as §1
Series [10] has as its system Plasmodium falciparum. As to the kind of experiment: Antimalarial activity against chloroquine-resistant ring stage Plasmodium falciparum Dd2 infected in human erythrocytes after 48 hrs by SYBR Green I staining-based isobologram method in presence of chloroquine. It is filed as functional. In short, it runs like this: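 Fixed-ratio isobologram: IC50s of each drug alone found first, then 2-fold dilution dose-response series at IC50 ratios 5:0, 4:1, 3:2, 2:3, 1:4, 0:5. Early ring-stage parasitized erythrocytes at 1% parasitaemia, 3% haematocrit, triplicate wells, 48 h at 37 °C. Growth read by SYBR Green I fluorescence, nonlinear regression. Interaction from sum of FICs (IC50 in combination/IC50 alone).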

Series [11] is described as follows: Inhibition of hemozoin-like crystal formation after 5 days. The format is functional. The following applies: 120 h. Put shortly:
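Hemozoin-like crystal stock suspension sonicated 3 min, diluted in fresh broth. Compounds 0.22-filtered, then added across a 0–1000 final range. Incubated 37 °C, 5% CO2 for 5 days, scored for presence or absence of crystal growth. Triplicate.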

The nature of series [12]: Inhibition of Plasmodium falciparum falcipain-2.

Results on six compounds are retold here after ChEMBL document CHEMBL3259771, “Probing the aurone scaffold against Plasmodium falciparum: design, synthesis and antimalarial activity” (Eur J Med Chem, 2014).

pEC50, pIC50: −log10 of the molar value. Converted amounts (≈) assume the structure as drawn. The source made the active and inactive calls. The rule behind the calls is not given here. Where only a bound is given, the exact number is not on record here.

For the compound `Nc1ccc(-c2ccc(/C=C3\Oc4ccccc4C3=O)cc2)cn1`, the pIC50 in series [1] is 5.43. The inhibition entry in [2] and in [3] was “inactive” throughout. The compound further had a negative logarithm of the EC50 (pEC50) in series [4] of less than 4.00. The Ratio in series [5] worked out at 4643; in series [9], 9.2. For the same compound, the logD was 2.7 in series [6] and 3.67 in [8]. Also, the “Selectivity Index” value in series [7] was greater than 27.
For the compound `O=C1/C(=C/c2ccccc2)Oc2c1ccc(O)c2CN1CCOCC1`, the pIC50 in series [1] is 5.48. Also, the inhibition entry in series [3] was “inactive”. The compound further gave a negative logarithm of the EC50 (pEC50) in series [4] of less than 4.00. Further, the Ratio in series [5] came out at 265; in [9], 17.2. Further, the logD was determined as 1.19 in [6] and 2.42 in [8]. Moreover, the “Selectivity Index” value in series [7] was greater than 30. The CI in series [10] came to 1.06.
`Nc1ccc(-c2ccc3c(c2)O/C(=C\c2ccccc2)C3=O)cn1` had a negative logarithm of the IC50 (pIC50) in [1] of 5.52. The inhibition result in series [2] and in series [3] was “inactive” in each case. For the same compound, in series [4], the pEC50 is less than 4.00. Further, the Ratio is recorded as 150233 in series [5] and 9.2 in series [9]. In addition, the logD is 4.21 in series [6] and 5.18 in series [8]. Moreover, the “Selectivity Index” value in series [7] is greater than 33.
In the case of `CCN(CC)CCCC(C)Nc1ccnc2cc(Cl)ccc12` (stereo unspecified) [CHLOROQUINE], the MIC in series [11] turned out to be 125 µM (≈ 40 µg/mL).
For the compound `Nc1ccc(-c2cccc(/C=C3\Oc4ccccc4C3=O)c2)cn1`, the negative-log IC50 (pIC50) in series [1] is 5.59. The inhibition entry in [2] and in series [3] was “inactive” throughout. In series [4], this compound gave a pEC50 of 4.10. In addition, the values for the Ratio in [5] and in series [9] were 4643 and 9.2, respectively. In addition, the values for the pH-dependent lipophilicity (logD) in series [6] and in [8] were 2.7 and 3.67, respectively. In addition, the “Selectivity Index” value in series [7] is on record as greater than 31.
As for `COc1cccc2c1O/C(=C\c1ccc(Cl)cc1Cl)C2=O`, the pIC50 was 5.32 in [1] and 4.73 in series [12]. For the same compound, the negative-log EC50 (pEC50) in [4] is less than 4.00. Besides, the “Selectivity Index” value in series [7] is listed as greater than 21.
